Only some compounds are listed: those with a hit (about 2.3% of all), similar ones and a draw of the others.
TRPC4 act: TRPC4 (mouse) channel activation. Q9QUQ5. HEK293 TRPC4beta/mu-opioid, Fluo4 calcium fluorescence; stronger effect = higher value. B-score at 10 µM. 310,000 compounds, 0.49% hits;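 active = B-score above 5 SD of library B-scores, and initial fluorescence ratio not above library mean plus 5 SD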;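 note: positive B-score marks a calcium rise read as TRPC4 activation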
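Assay system: HEK293 stable line with TRPC4beta plus mu-opioid receptor; schedule: 45 min room-temperature Fluo4 loading, 110 s read; technique: kinetic Fluo4 calcium fluorescence; evaluation: integrated baseline-normalised fluorescence ratio, converted to per-well B score; controls: buffer (low) and maximal DAMGO (high)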
TRPC6 act: activators of mouse TRPC6 channel; HEK293-TRPC6 membrane potential dye fluorescence; stronger effect = higher value; AID 2550; Q61143; 310,000 compounds, 0.13% hits; B-score at 10 µM;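 active = B-score of the integrated fluorescence ratio above library mean plus 3 SD, and starting fluorescence ratio within library mean plus 5 SD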;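 note: higher score means more depolarization so channel activation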
Target sequence (Q61143 whole entry, looked up): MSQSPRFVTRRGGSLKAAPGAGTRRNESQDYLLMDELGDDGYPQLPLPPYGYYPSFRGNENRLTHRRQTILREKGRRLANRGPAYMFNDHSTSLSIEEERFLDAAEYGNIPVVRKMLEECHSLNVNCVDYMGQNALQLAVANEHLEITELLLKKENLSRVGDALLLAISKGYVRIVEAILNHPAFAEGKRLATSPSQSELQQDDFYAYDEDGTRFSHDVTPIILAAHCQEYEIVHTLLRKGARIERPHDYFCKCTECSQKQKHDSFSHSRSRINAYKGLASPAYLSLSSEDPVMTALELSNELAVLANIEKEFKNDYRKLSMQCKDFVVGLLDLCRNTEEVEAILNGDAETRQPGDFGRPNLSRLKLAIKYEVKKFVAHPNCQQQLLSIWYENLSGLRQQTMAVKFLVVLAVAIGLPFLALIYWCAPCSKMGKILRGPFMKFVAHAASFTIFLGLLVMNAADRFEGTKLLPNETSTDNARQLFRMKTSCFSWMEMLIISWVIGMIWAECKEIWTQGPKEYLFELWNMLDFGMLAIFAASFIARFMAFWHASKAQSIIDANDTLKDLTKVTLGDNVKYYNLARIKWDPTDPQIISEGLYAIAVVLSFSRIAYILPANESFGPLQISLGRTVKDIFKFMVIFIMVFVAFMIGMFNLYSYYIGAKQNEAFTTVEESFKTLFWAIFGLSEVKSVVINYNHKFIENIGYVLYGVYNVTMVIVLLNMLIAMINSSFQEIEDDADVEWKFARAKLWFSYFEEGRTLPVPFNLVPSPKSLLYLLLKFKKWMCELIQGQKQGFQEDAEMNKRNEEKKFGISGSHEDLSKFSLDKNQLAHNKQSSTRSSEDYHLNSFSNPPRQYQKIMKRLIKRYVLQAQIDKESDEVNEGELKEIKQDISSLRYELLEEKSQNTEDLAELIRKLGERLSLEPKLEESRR
TRPC6 inhibitor: blocks the mouse TRPC6 cation channel | HEK293-TRPC6, membrane potential dye, ACh-evoked depolarization; stronger effect = lower value | AID 2553 | Q61143 | B-score at 10 µM | 310,000 compounds, 1.1% hits;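 active = B-score under library mean minus 3 SD, initial fluorescence not abnormally high, positive integrated signal ratio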;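 note: B-score derived from integrated fluorescence ratio over the kinetic read; more negative B-score means stronger inhibition of depolarization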
TRPC4 inh: TRPC4 (mouse) channel inhibition. Q9QUQ5. HEK293 TRPC4beta/mu-opioid, DAMGO-evoked Fluo4 calcium flux; stronger effect = lower value. B-score at 10 µM. 300,000 compounds, 0.39% hits. AID 2247;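 active = B-score over 3 SD under the library average, no early fluorescence shift, positive overall ratio signal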
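material = TRPC4beta/mu-opioid receptor HEK293 cell line | probe or stimulus = sequential submaximal and maximal DAMGO stimulation | compound dosing = one concentration per compound | measured by = Fluo4 Ca2+ flux fluorescence | evaluation = integrated fluorescence ratio relative to baseline, converted to per-well B score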
TRPC4 potent: allosterically enhances the mouse TRPC4 cation channel | Q9QUQ5 | B-score at 10 µM | AID 2227 | 310,000 compounds, 0.42% hits | HEK293 TRPC4beta/mu-opioid, DAMGO EC20, Fluo-4 Ca2+ flux; stronger effect = higher value;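 active = B-score of calcium response area above 5 SD of library B-scores, with initial fluorescence ratio within 5 SD of library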
TRPC4 sel inh 2: second selectivity test of TRPC6 inhibitors: effect on mouse TRPC4 | AID 2776 | 920 compounds, 42% hits | shares compounds with TRPC6 inhibitor | HEK293 TRPC4/MOR, membrane potential dye fluorescence; channel activated by saturating DAMGO dose | inhibition, % at 10 µM;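 active = compounds whose fluorescence signal differed from control wells by over 3 SD, either direction, in both duplicate plates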
TRPC4 spec: selectivity of TRPC6 inhibitors: effect on mouse TRPC4; shares compounds with TRPC6 inhibitor; HEK293 TRPC4/mu-opioid, membrane potential fluorescence; activity change, negative = inhibition, % at 10 µM; 920 compounds, 61% hits;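 active = rise or fall in signal beyond 3 SD of buffer-only wells in both replicate plates, either sign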;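 note: integrated kinetic ratio of fluorescence range over baseline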
HEK293 MPD ctr 2-1: second check of TRPC6 inhibitor effects in parental HEK293 cells; 920 compounds, 31% hits; signal change vs control, % at 10 µM; shares compounds with TRPC6 inhibitor; parental HEK293 membrane potential dye fluorescence; maximal acetylcholine challenge after compound addition;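 active = membrane potential signal moving either way by over 3 SD of the maximum-effect control, in both duplicate plates, meaning non-specific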
HEK293 MPD ctr-1: parental HEK293 nonspecific activity of TRPC6 inhibitors; shares compounds with TRPC6 inhibitor; parental HEK293 membrane potential dye fluorescence; membrane potential signal change, % at 10 µM; 920 compounds, 60% hits;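 active = membrane potential signal shifting up or down by more than 3 SD of buffer-only wells, on both duplicate plates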
HEK293 MPD ctr-2: checks TRPC6 modulator effects in parental HEK293 cells. 2,400 compounds, 51% hits. shares compounds with TRPC6 inhibitor. membrane potential signal change, % at 10 µM. membrane potential dye fluorescence. AID 488924;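 active = membrane potential signal moves up or down beyond 5 SD from buffer-only wells, on both duplicate plates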
HEK293 MPD ctr 2-2: second counter-screen for TRPC6 modulators: effect in parental HEK293 cells; shares compounds with TRPC6 inhibitor; AID 488926; membrane potential dye fluorescence; after compound, maximal acetylcholine stimulation; inhibition, % at 10 µM; 2,400 compounds, 14% hits;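 active = membrane potential signal drops by more than 5 SD from the mean control signal, in both duplicate plates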
TRPC4 ctr mod: mouse TRPC4 off-target activity of TRPC6 modulators | HEK293 TRPC4/mu-opioid, membrane potential fluorescence | 2,400 compounds, 69% hits | percent change from control (negative = decrease, positive = increase), % at 10 µM | shares compounds with TRPC6 inhibitor | AID 488927;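 active = membrane potential signal moved up or down beyond 5 SD of buffer control wells, in both duplicate plates, actives on both sides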
TRPC4 ctr inh 2: mouse TRPC4 off-target activity of TRPC6 modulators, second screen. inhibition, % at 10 µM. AID 488928. shares compounds with TRPC6 inhibitor. HEK293 TRPC4/mu-opioid, membrane potential dye fluorescence; stimulated with maximal-effect DAMGO. 2,400 compounds, 55% hits;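 active = drop in membrane potential signal beyond 5 SD of the control wells in both duplicate plates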;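 note: TRPC4 counter screen for TRPC6 hits run under conditions tuned for TRPC6 not TRPC4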
TRPC6 inh conf: mouse TRPC6 inhibitor confirmation; shares compounds with TRPC6 inhibitor; inhibition, % at 10 µM; HEK293-TRPC6, membrane potential dye, ACh-evoked depolarization; 3,300 compounds, 43% hits;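 active = fluorescence ratio falls more than 5 SD below the full-stimulation control mean, in both duplicate runs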;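 note: integrated fluorescence ratio of peak minus minimum over baseline after agonist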
TRPC6 act confirm: confirmation of mouse TRPC6 activators | 2,800 compounds, 11% hits | AID 488961 | HEK293-TRPC6 membrane potential dye fluorescence, FDSS | activation, % at 10 µM | shares compounds with TRPC6 inhibitor;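 active = ratio signal rise beyond 5 SD above unstimulated control wells' mean, seen in both duplicate runs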
Each line names hits and unclear results; the compound was inactive in the other large screens (follow-up assays come after a bar, where shown); ! = not confirmed by another sample.

CCN(CC)CCN(C(=O)C1=COCCO1)c1nc2c(OC)ccc(OC)c2s1	TRPC6 inhibitor -5.4 | HEK293 MPD ctr-2 -104% | HEK293 MPD ctr 2-2 inactive | TRPC4 ctr mod -26% | TRPC4 ctr inh 2 69% | TRPC6 inh conf inactive | TRPC6 act confirm inactive
Cc1ccc(-n2cc(CN3CCN(Cc4nccn4C)CC3)c(-c3ccc(F)cc3)n2)cc1	none
c1csc(COc2ccccc2CNC2CCCCC2)c1	TRPC6 act 13, TRPC6 inhibitor -11, TRPC4 inh -10 | HEK293 MPD ctr-2 514% | HEK293 MPD ctr 2-2 120% | TRPC4 ctr mod 109% | TRPC4 ctr inh 2 90% | TRPC6 inh conf 111% | TRPC6 act confirm 163%
CCN(CC)CCNc1cc(C)c(C#N)c2nc3ccccc3n12	TRPC6 inhibitor -11 | HEK293 MPD ctr-2 -411% | HEK293 MPD ctr 2-2 96% | TRPC4 ctr mod -66% | TRPC4 ctr inh 2 62% | TRPC6 inh conf 71% | TRPC6 act confirm inactive
CCN1CCN(CCCNC(=O)c2ccc3c(c2)N(Cc2ccc(C)cc2)CCS3)CC1	TRPC6 inhibitor -5.17 | HEK293 MPD ctr-2 inactive | HEK293 MPD ctr 2-2 inactive | TRPC4 ctr mod inactive | TRPC4 ctr inh 2 74.0% | TRPC6 inh conf 57.0% | TRPC6 act confirm inactive
CCn1cc(Cl)c(C(=O)Nc2nc3ccccc3n2CCN2CCCCC2)n1	TRPC6 inhibitor -8.7 | HEK293 MPD ctr-2 -270% | HEK293 MPD ctr 2-2 74% | TRPC4 ctr mod -42% | TRPC4 ctr inh 2 66% | TRPC6 inh conf 60% | TRPC6 act confirm inactive
CN(CC(=O)O)Cc1nc2ccccc2[nH]1	none
CCN1CCN(Cc2cc(=O)oc3cc4c(cc23)CCC4)CC1	TRPC6 inhibitor -5.1 | HEK293 MPD ctr-2 -70% | HEK293 MPD ctr 2-2 inactive | TRPC4 ctr mod -8.0% | TRPC4 ctr inh 2 40% | TRPC6 inh conf inactive | TRPC6 act confirm inactive
CNC(=O)CSCc1c(Cl)cccc1Cl	TRPC6 inhibitor -11 | HEK293 MPD ctr-2 inactive | HEK293 MPD ctr 2-2 inactive | TRPC4 ctr mod inactive | TRPC4 ctr inh 2 inactive | TRPC6 inh conf inactive | TRPC6 act confirm inactive
OCCNCc1cccc(OCc2ccc(Cl)cc2)c1	none
CCN(CC)CCNC(=S)NC(=O)c1cn(-c2ccccc2)nc1-c1ccc(OC)cc1	TRPC6 inhibitor -5.1 | HEK293 MPD ctr-2 inactive | HEK293 MPD ctr 2-2 inactive | TRPC4 ctr mod inactive | TRPC4 ctr inh 2 58% | TRPC6 inh conf inactive | TRPC6 act confirm inactive
COc1ccc(CC(=O)NC2CCS(=O)(=O)C2)cc1 (configuration not stated)	none
O=C(CCc1nnc2ccc(NCc3ccco3)nn12)Nc1ccc(F)cc1F	none
Cc1ccc(NC(=O)COCC(=O)Nc2ccc(F)cc2)cc1	none
Cc1cc(C)cc(-n2c(C)c3c(C)nnc(C)c3c2C)c1	TRPC6 inhibitor -7.64 | TRPC4 sel inh 2 54.5% | TRPC4 spec -18.9% | HEK293 MPD ctr 2-1 inactive | HEK293 MPD ctr-1 -215.5% | TRPC6 inh conf inactive | TRPC6 act confirm inactive
Cc1ccc(OCC(O)CNCc2ccccc2)cc1C (configuration not stated)	TRPC6 inhibitor -5.1 | HEK293 MPD ctr-2 132% | HEK293 MPD ctr 2-2 inactive | TRPC4 ctr mod 19% | TRPC4 ctr inh 2 46% | TRPC6 inh conf inactive
Cc1cc(C)cc(N=Cc2[nH]c3ccc(Br)c(Cl)c3c2O)c1	TRPC6 act 35.9, TRPC4 potent 11 | HEK293 MPD ctr-2 inactive | HEK293 MPD ctr 2-2 inactive | TRPC4 ctr mod inactive | TRPC4 ctr inh 2 inactive | TRPC6 inh conf inactive | TRPC6 act confirm inactive
O=c1[nH]c(SCc2ccccc2Cl)nc2c1CCC2	none
Cc1c(C)n(CCCN(C)C)c2ncnc(Nc3ccc(F)cc3)c12	TRPC6 inhibitor -6.3 | HEK293 MPD ctr-2 -144% | HEK293 MPD ctr 2-2 inactive | TRPC4 ctr mod -30% | TRPC4 ctr inh 2 38% | TRPC6 inh conf 40% | TRPC6 act confirm inactive
COc1ccccc1-c1c(C#N)c(N)nc2c1CCc1ccccc1-2	none
Cc1ccc(C)c(NC(=O)CSc2nnc(-c3ccccc3)n2N)c1	none
Cc1cccc(CN2CCC(C(N)=O)CC2)c1	none
Cc1ccc(NC(=O)CCCCCN2C(=O)[C@@H]3Cc4ccccc4CN3C2=O)cc1	none
COc1cccc(CNCc2ccc(OC)c3ccccc23)c1OC	none
CCOc1cc2nc(-c3ccc(OC)c(OC)c3)nc(N3CC(C)OC(C)C3)c2cc1OC (configuration not stated)	TRPC6 inhibitor -8.3 | TRPC4 sel inh 2 inactive | TRPC4 spec -20% | HEK293 MPD ctr 2-1 inactive | HEK293 MPD ctr-1 inactive | TRPC6 inh conf inactive | TRPC6 act confirm inactive
CC(/C=N/n1c(-c2cccnc2)n[nH]c1=S)=C\c1ccco1	none
COc1cccc(CNC2CCCCCCC2)c1OC	TRPC6 inhibitor -7.2 | TRPC4 sel inh 2 75% | TRPC4 spec 23% | HEK293 MPD ctr 2-1 39% | HEK293 MPD ctr-1 9.3% | TRPC6 inh conf 62%
CC(N)C12CC3CC(CC(C3)C1)C2 (configuration not stated)	TRPC6 inhibitor -5.4! | HEK293 MPD ctr-2 inactive | HEK293 MPD ctr 2-2 inactive | TRPC4 ctr mod inactive | TRPC4 ctr inh 2 30% | TRPC6 inh conf inactive | TRPC6 act confirm inactive
O=C(NNC1=C(C(=O)C(F)(F)F)CCC1)c1cccc(O)c1	none
CCOC(=O)c1sc(NC(=O)C2CCCCC2)nc1C	none
Cc1ccc(N(Cc2ccccc2)C(=O)c2cc(S(=O)(=O)N3CCOCC3)ccc2C)cc1	none
